Test results: article PMC4944921 (Drug Design, Development and Therapy, 2016)

What was measured:
[1] = test system: TJ proteins (occludin, claudin-1, F-actin) in Calu-3 cells; assay: Immunofluorescence microscopy of tight junction proteins in Calu-3 cells; format: cell-based, human; settings: 3 hours treatment, vs control group
In short: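 Calu-3 monolayers on collagen-coated 0.4 μm PET Transwell membranes were exposed to test compounds in medium for 3 h. Cells were fixed in cold 4% paraformaldehyde for 30 min and blocked with goat serum for 1 h. Anti-occludin or anti-claudin-1 (1:100, 4°C overnight) was detected with TRITC anti-rabbit or FITC anti-mouse IgG. F-actin was stained with phalloidin (1:150, RT, 30 min) and nuclei with DAPI. Relative AOD = (IntDen/Area) as % of control; three experiments; Dunnett test.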

[2] = test system: Calu-3 cells; assay: TEER change of Calu-3 monolayers after exposure to compounds; format: cell-based, human; settings: A→B and B→A, 30-180 minutes, vs control group
In short: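 Monolayers with TEER above 500 Ω cm2 received drug solution on the apical side (HBSS basolateral) or on the basolateral side (HBSS apical). Untreated monolayers served as control. TEER was read with chopstick electrodes and an epithelial volt–ohm meter at 30, 60, 90, 120, 150 and 180 min. Values are expressed relative to pre-experiment TEER (100%) and compared with control by one-way ANOVA and Dunnett test (P<0.05); three experiments, mean ± SD.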

[3] = test system: Calu-3 cells; assay: MTT cytotoxicity assay in Calu-3 cells; format: cell-based, human; settings: comparison of the three compounds
In short: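 Calu-3 cells were seeded at 1×10^5 cells/mL in 96-well plates and grown for 48 h at 37°C in 5% CO2. They were then exposed to test compounds at various concentrations for 48 h. MTT (5 mg/mL stock in PBS) was added for 4 h at 37°C, formazan was dissolved in DMSO, and A490 was read. Viability (%) = (Asample−Ablank)/(Acontrol−Ablank)×100, from the mean of five measurements.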

[4] = test system: Calu-3 cell monolayer; assay: Puerarin bidirectional transport across Calu-3 cell monolayers; format: in vitro ADME, human
In short: (§1)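 Calu-3 cells (passages 5–10) were grown on collagen-coated PET Transwells, switched to air-interface culture from day 5 and used once TEER exceeded 500 Ω cm2. Monolayers were HBSS-washed and equilibrated for 30 min at 37°C. Drug was placed apically (A→B) or basolaterally (B→A), with shaking at 37°C. Receiver samples were taken at 30–180 min for HPLC-UV at 250 nm (C18; methanol:1% acetate 37:63). Papp was normalised to donor concentration and membrane area; ER = Papp(B→A)/Papp(A→B); n=3.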

[5] = as above; format: in vitro ADME, human; settings: human
In short: as §1

[6] = cited from earlier work
[7] = test system: abdominal skin of Rana catesbeiana; settings: menthol 5 mg/mL with puerarin, compared with puerarin alone group; cited from earlier work

**Q.** With `C[C@@]12C[C@@]3(O)O[C@@H](O1)[C@]1(COC(=O)c4ccccc4)[C@H]3C[C@@]12O[C@@H]1O[C@H](CO)[C@@H](O)[C@H](O)[C@H]1O` [paeoniflorin] as the compound, how does the “relative AOD of occludin, claudin-1, and F-actin” value [1] read?
**A.** Its value is “did not significantly differ”.

**Q.** What does the source list for `O=c1c(-c2ccc(O)cc2)coc2c([C@@H]3O[C@H](CO)[C@@H](O)[C@H](O)[C@H]3O)c(O)ccc12` [puerarin]?
**A.** relative AOD of occludin, claudin-1, and F-actin [1]: did not significantly differ; trend of TEER change [2]: no difference from the control group; relative toxicity to Calu-3 cells [3]: safer and less irritating than paeoniflorin; ER (B→A/A→B) ([4]; puerarin 60 μg/mL + menthol 15 μg/mL): 1.065±0.116; ER (B→A/A→B) ([4]; puerarin 60 μg/mL + menthol 30 μg/mL): 1.100±0.060; ER (B→A/A→B) ([4]; puerarin 60 μg/mL + menthol 60 μg/mL): 1.157±0.088; ER (B→A/A→B) ([4]; puerarin 60 μg/mL + paeoniflorin 12 μg/mL): 1.002±0.039; ER (B→A/A→B) ([4]; puerarin 60 μg/mL + paeoniflorin 12 μg/mL + menthol 15 μg/mL): 0.999±0.150; ER (B→A/A→B) ([4]; puerarin 60 μg/mL + paeoniflorin 24 μg/mL): 1.018±0.065; ER (B→A/A→B) ([4]; puerarin 60 μg/mL + paeoniflorin 24 μg/mL + menthol 30 μg/mL): 1.228±0.157; ER (B→A/A→B) ([4]; puerarin 60 μg/mL + paeoniflorin 48 μg/mL): 1.049±0.027; ER (B→A/A→B) ([4]; puerarin 60 μg/mL + paeoniflorin 48 μg/mL + menthol 60 μg/mL): 1.091±0.048; ER (B→A/A→B) ([4]; puerarin 120 μg/mL alone): 1.023±0.070; efflux ratio (ER) ([4]; puerarin alone, each concentration 30, 60, 120 μg/mL): ~ 1; Papp at 180 min [5]: < 1.5 ×10⁻⁶ cm/s; efflux ratio at 180 min, 30 μg/mL ([5]; ER (B→A/A→B), puerarin 30 μg/mL alone): 0.963 ± 0.065; efflux ratio at 180 min, 60 μg/mL ([5]; ER (B→A/A→B), puerarin 60 μg/mL alone): 1.01 ± 0.032; Papp A→B at 180 min, 30 μg/mL ([5]; Papp (A→B), puerarin 30 μg/mL alone): 1.22 ± 0.027 ×10⁻⁶ cm/s; Papp A→B at 180 min, 60 μg/mL ([5]; Papp (A→B), puerarin 60 μg/mL + menthol 15 μg/mL): 1.28 ± 0.084 ×10⁻⁶ cm/s; Papp A→B at 180 min, 60 μg/mL ([5]; Papp (A→B), puerarin 60 μg/mL + menthol 30 μg/mL): 1.64 ± 0.058 ×10⁻⁶ cm/s; Papp A→B at 180 min, 60 μg/mL ([5]; Papp (A→B), puerarin 60 μg/mL + menthol 60 μg/mL): 1.79 ± 0.087 ×10⁻⁶ cm/s; Papp A→B at 180 min, 60 μg/mL ([5]; Papp (A→B), puerarin 60 μg/mL + paeoniflorin 12 μg/mL): 1.24 ± 0.027 ×10⁻⁶ cm/s; Papp A→B at 180 min, 60 μg/mL ([5]; Papp (A→B), puerarin 60 μg/mL + paeoniflorin 12 μg/mL + menthol 15 μg/mL): 1.3 ± 0.15 ×10⁻⁶ cm/s; Papp A→B at 180 min, 60 μg/mL ([5]; Papp (A→B), puerarin 60 μg/mL + paeoniflorin 24 μg/mL): 1.23 ± 0.054 ×10⁻⁶ cm/s; Papp A→B at 180 min, 60 μg/mL ([5]; Papp (A→B), puerarin 60 μg/mL + paeoniflorin 24 μg/mL + menthol 30 μg/mL): 1.56 ± 0.143 ×10⁻⁶ cm/s; Papp A→B at 180 min, 60 μg/mL ([5]; Papp (A→B), puerarin 60 μg/mL + paeoniflorin 48 μg/mL): 1.23 ± 0.025 ×10⁻⁶ cm/s; Papp A→B at 180 min, 60 μg/mL ([5]; Papp (A→B), puerarin 60 μg/mL + paeoniflorin 48 μg/mL + menthol 60 μg/mL): 1.96 ± 0.067 ×10⁻⁶ cm/s; Papp A→B at 180 min, 60 μg/mL ([5]; Papp (A→B), puerarin 60 μg/mL alone): 1.23 ± 0.039 ×10⁻⁶ cm/s; Papp A→B at 180 min, 120 μg/mL ([5]; Papp (A→B), puerarin 120 μg/mL alone): 1.24 ± 0.053 ×10⁻⁶ cm/s; Papp A→B at 180 min ([5]; Papp (A→B), puerarin alone, span over 30, 60 and 120 μg/mL): 1.22 to 1.24 ×10⁻⁶ cm/s; Papp B→A at 180 min, 30 μg/mL ([5]; Papp (B→A), puerarin 30 μg/mL alone): 1.17 ± 0.053 ×10⁻⁶ cm/s; Papp B→A at 180 min, 60 μg/mL ([5]; Papp (B→A), puerarin 60 μg/mL + menthol 15 μg/mL): 1.36 ± 0.083 ×10⁻⁶ cm/s; Papp B→A at 180 min, 60 μg/mL ([5]; Papp (B→A), puerarin 60 μg/mL + menthol 30 μg/mL): 1.8 ± 0.111 ×10⁻⁶ cm/s; Papp B→A at 180 min, 60 μg/mL ([5]; Papp (B→A), puerarin 60 μg/mL + menthol 60 μg/mL): 2.07 ± 0.151 ×10⁻⁶ cm/s; Papp B→A at 180 min, 60 μg/mL ([5]; Papp (B→A), puerarin 60 μg/mL + paeoniflorin 12 μg/mL): 1.24 ± 0.037 ×10⁻⁶ cm/s; Papp B→A at 180 min, 60 μg/mL ([5]; Papp (B→A), puerarin 60 μg/mL + paeoniflorin 12 μg/mL + menthol 15 μg/mL): 1.29 ± 0.067 ×10⁻⁶ cm/s; Papp B→A at 180 min, 60 μg/mL ([5]; Papp (B→A), puerarin 60 μg/mL + paeoniflorin 24 μg/mL): 1.25 ± 0.032 ×10⁻⁶ cm/s; Papp B→A at 180 min, 60 μg/mL ([5]; Papp (B→A), puerarin 60 μg/mL + paeoniflorin 24 μg/mL + menthol 30 μg/mL): 1.91 ± 0.254 ×10⁻⁶ cm/s; Papp B→A at 180 min, 60 μg/mL ([5]; Papp (B→A), puerarin 60 μg/mL + paeoniflorin 48 μg/mL): 1.29 ± 0.035 ×10⁻⁶ cm/s; Papp B→A at 180 min, 60 μg/mL ([5]; Papp (B→A), puerarin 60 μg/mL + paeoniflorin 48 μg/mL + menthol 60 μg/mL): 2.14 ± 0.13 ×10⁻⁶ cm/s; Papp B→A at 180 min, 60 μg/mL ([5]; Papp (B→A), puerarin 60 μg/mL alone): 1.24 ± 0.055 ×10⁻⁶ cm/s; Papp B→A at 180 min, 120 μg/mL ([5]; Papp (B→A), puerarin 120 μg/mL alone): 1.27 ± 0.104 ×10⁻⁶ cm/s; Papp B→A at 180 min ([5]; Papp (B→A), puerarin alone, span over 30, 60 and 120 μg/mL): 1.17 to 1.27 ×10⁻⁶ cm/s; efflux ratio at 180 min ([5]; efflux ratio (ER), puerarin alone, each concentration 30, 60, 120 μg/mL): < 1.5; AUC0−∞ (plasma) ([6]; Tongqiaosanyu, caudal vein injection, rats): 787.99±70.44 mg⋅min⋅L^−1; AUC0–∞ (plasma) ([6]; Tongqiaosanyu, nasal administration, rats): 376.56±93.93 mg⋅min⋅L^−1; brain drug targeting index ([6]; intranasal administration): 2.70; brain targeting coefficient (Re) ([6]; intranasal administration): 132.25%; absolute bioavailability ([6]; nasal administration): 47.78%

**Q.** With `CC1CCC(C(C)C)C(O)C1` (centres unmarked) [menthol] as the compound, how does the “Papp value of puerarin” value [7] read?
**A.** The value was “significantly higher”.

**Q.** And the “relative AOD of occludin, claudin-1, and F-actin” value [1]?
**A.** The value was “decreased significantly”.

**Q.** And the “relative toxicity to Calu-3 cells” value [3]?
**A.** Its value is “most toxic”.
